Measured values from ChEMBL document CHEMBL3856243, “Structure-Activity Relationships and Kinetic Studies of Peptidic Antagonists of CBX Chromodomains” (J Med Chem, 2016).
Activity calls are given as the source filed them. The rule behind the calls is not given here. Square brackets hold non-standard residues; d marks the D form. Peptide text beside a SMILES is read from it. * marks the point of attachment. Benzoyl(4-tBu) = CC(C)(C)c1ccc(C(=O)*)cc1; Lys(Et2) = CCN(CC)CCCC[C@H](N)C(=O)O

Key:
[1] = molecular target: T1, Chromodomain Y-like protein 2 (Homo sapiens, UniProt Q8N8U2)
T1 sequence (Q8N8U2 whole entry): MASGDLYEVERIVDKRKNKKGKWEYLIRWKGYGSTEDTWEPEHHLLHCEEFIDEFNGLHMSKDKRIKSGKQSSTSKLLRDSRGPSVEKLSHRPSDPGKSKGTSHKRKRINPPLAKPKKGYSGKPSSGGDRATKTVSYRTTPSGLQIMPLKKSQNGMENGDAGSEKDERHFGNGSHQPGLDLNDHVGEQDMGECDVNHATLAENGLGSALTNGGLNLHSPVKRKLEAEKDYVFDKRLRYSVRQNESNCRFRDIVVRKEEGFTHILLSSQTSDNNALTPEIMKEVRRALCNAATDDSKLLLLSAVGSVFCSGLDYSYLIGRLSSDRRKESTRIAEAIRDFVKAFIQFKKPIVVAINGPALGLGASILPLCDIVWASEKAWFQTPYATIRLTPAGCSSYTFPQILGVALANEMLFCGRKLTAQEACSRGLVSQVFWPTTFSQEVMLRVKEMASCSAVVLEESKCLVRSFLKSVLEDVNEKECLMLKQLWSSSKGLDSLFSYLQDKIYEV

[2] = molecular target: T2, Testis-specific chromodomain protein Y 1 (Homo sapiens, UniProt Q9Y6F8); assay: Binding affinity to human N-terminal GST-tagged CDY1 chromodomain (1 to 101 residues) expressed in Escherichia coli Rosetta BL21(DE3)pLysS by ITC method
T2 sequence (Q9Y6F8 whole entry): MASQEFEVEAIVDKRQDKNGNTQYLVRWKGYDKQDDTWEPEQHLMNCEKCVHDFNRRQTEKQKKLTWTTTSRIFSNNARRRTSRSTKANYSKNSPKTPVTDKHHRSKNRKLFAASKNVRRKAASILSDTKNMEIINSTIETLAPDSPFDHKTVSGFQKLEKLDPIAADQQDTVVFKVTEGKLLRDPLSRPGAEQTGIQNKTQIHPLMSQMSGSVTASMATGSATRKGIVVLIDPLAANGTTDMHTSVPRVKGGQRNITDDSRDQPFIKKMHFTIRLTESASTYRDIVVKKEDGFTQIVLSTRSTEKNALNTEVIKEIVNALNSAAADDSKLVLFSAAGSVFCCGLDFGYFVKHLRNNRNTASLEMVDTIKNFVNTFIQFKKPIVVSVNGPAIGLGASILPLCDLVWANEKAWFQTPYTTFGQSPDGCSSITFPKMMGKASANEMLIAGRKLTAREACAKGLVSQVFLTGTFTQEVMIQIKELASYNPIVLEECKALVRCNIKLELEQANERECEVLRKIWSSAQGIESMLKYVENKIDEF

[3] = molecular target: T3, Chromobox protein homolog 8 (Homo sapiens, UniProt Q9HC52); assay: Binding affinity to human N-terminal his-tagged CBX8 chromodomain (8 to 61 residues) expressed in Escherichia coli Rosetta BL21(DE3)pLysS by ITC method
T3 sequence (Q9HC52 whole entry): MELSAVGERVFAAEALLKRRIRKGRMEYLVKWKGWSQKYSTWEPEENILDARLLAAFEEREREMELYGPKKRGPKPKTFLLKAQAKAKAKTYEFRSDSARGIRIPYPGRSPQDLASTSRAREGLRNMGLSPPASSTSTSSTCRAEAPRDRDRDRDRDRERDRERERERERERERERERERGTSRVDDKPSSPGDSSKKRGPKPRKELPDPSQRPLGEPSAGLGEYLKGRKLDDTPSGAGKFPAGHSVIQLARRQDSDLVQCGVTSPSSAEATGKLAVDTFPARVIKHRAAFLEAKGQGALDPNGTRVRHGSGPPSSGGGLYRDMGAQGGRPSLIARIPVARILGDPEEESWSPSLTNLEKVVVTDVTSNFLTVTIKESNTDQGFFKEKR

[4] = molecular target: Chromobox protein homolog 3 (Homo sapiens, UniProt Q13185); assay: Binding affinity to CBX3 chromodomain (unknown origin) by ITC method
Chain of Chromobox protein homolog 3 (Q13185 whole entry): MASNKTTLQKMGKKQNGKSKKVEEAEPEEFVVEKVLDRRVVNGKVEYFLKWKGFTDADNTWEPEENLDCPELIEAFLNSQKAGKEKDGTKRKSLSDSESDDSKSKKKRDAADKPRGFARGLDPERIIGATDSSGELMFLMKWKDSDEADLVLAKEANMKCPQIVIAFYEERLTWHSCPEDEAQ

[5] = system: PC-3; assay: Antiproliferative activity against human PC3 cells assessed as reduction in cell count at 30 uM measured after 72 hrs by DAPI-staining based microscopic method; assay type: functional
Method in brief: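 PC3 cells seeded at 400/well, adhered overnight, then given DMEM + 10% FBS with 30 µM compound or DMSO for 72 h; fixed in ice-cold methanol, rehydrated in PBS, nuclei stained with DAPI (0.05 µg/ml) and counted by high content microscopy; counts normalized to DMSO control (n ≥ 4).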

[6] = molecular target: T4, Chromobox protein homolog 6 (Homo sapiens, UniProt O95503); assay: Binding affinity to human N-terminal his-tagged CBX6 chromodomain (8 to 65 residues) expressed in Escherichia coli Rosetta BL21(DE3)pLysS by ITC method
T4 sequence (O95503 whole entry): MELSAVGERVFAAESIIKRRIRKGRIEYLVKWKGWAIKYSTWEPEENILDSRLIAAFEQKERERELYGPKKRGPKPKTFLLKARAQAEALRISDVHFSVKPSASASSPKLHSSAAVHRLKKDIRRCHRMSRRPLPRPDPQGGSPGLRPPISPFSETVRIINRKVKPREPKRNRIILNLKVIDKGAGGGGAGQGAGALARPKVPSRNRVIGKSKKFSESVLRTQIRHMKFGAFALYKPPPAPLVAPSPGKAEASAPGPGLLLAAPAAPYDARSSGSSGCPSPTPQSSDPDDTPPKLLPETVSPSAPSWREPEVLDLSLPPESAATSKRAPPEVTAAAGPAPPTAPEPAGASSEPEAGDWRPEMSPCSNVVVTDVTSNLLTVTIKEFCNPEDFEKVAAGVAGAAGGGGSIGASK

[7] = molecular target: T5, Chromobox protein homolog 2 (Homo sapiens, UniProt Q14781); assay: Binding affinity to human N-terminal his-tagged CBX2 chromodomain (9 to 66 residues) expressed in Escherichia coli Rosetta BL21(DE3)pLysS by ITC method
T5 sequence (Q14781 whole entry): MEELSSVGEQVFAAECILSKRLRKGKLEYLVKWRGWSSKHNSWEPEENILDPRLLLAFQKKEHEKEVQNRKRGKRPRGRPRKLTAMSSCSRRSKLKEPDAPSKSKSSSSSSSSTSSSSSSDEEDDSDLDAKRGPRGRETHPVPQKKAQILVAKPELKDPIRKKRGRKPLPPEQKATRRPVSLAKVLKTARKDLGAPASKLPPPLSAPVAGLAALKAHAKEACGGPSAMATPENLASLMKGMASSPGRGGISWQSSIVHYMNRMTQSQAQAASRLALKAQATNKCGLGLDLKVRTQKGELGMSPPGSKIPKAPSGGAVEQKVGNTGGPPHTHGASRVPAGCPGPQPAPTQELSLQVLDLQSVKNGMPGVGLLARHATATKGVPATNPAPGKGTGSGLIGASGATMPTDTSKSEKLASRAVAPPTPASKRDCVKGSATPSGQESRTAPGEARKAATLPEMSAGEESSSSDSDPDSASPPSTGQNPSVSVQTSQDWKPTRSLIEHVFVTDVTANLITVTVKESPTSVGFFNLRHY

[8] = molecular target: T6, Chromodomain Y-like protein (Homo sapiens, UniProt Q9Y232); assay: Binding affinity to human N-terminal GST-tagged CDYL1b chromodomain (1 to 78 residues) expressed in Escherichia coli Rosetta BL21(DE3)pLysS by ITC method
T6 sequence (Q9Y232 whole entry): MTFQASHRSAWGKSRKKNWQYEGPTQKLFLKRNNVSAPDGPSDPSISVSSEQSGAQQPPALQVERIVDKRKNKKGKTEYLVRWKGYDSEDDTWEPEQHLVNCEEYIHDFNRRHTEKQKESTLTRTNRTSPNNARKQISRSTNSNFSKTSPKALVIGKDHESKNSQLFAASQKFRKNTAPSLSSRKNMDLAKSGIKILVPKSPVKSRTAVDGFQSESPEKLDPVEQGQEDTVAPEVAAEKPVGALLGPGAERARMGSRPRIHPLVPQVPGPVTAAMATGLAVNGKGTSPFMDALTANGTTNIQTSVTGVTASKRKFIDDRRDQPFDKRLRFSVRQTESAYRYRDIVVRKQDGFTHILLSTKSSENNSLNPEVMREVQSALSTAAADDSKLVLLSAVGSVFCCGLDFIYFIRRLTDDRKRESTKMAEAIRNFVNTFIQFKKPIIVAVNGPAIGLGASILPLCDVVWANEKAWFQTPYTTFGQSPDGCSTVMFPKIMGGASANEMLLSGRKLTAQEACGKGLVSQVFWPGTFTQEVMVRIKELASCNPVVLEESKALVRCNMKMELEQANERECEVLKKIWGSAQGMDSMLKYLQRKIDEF

[9] = molecular target: Chromobox protein homolog 5 (Homo sapiens, UniProt P45973); assay: Binding affinity to CBX5 chromodomain (unknown origin) by ITC method
Chain of Chromobox protein homolog 5 (P45973 whole entry): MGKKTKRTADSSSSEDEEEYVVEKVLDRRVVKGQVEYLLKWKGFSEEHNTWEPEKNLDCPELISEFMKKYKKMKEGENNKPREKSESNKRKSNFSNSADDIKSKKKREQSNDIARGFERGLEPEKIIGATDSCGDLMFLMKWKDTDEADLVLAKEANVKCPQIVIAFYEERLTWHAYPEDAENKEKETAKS

[10] = molecular target: Chromobox protein homolog 1 (Homo sapiens, UniProt P83916); assay: Binding affinity to CBX1 chromodomain (unknown origin) by ITC method
Chain of Chromobox protein homolog 1 (P83916 whole entry): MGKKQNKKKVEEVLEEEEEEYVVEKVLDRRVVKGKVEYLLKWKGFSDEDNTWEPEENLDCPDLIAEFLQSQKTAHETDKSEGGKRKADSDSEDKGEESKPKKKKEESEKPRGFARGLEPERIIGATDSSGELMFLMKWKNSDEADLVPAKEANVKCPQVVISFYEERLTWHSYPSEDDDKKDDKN

SMILES: CCN(CC)CCCC[C@H](NC(=O)[C@H](CC(C)C)NC(=O)[C@H](C)NC(=O)[C@H](Cc1ccccc1)NC(=O)c1ccc(C(C)(C)C)cc1)C(=O)N[C@@H](CO)C(=O)OC ({Benzoyl(4-tBu)}-FAL[Lys(Et2)]S-OMe)
- Kd [1]: 850 nM
- Kd [2]: 6300 nM
- Kd [3]: 1200 nM
- Kd [4]: > 100000 nM
- Activity [5]: Active
- Kd [6]: 610 nM
- Kd [7]: 1800 nM
- Kd [8]: 910 nM
- Kd [9]: > 100000 nM
- Kd [10]: > 100000 nM
